In ChEMBL document CHEMBL4808255, “Design, synthesis, and target identification of new hypoxia-inducible factor 1 (HIF-1) inhibitors containing 1-alkyl-1H-pyrazole-3-carboxamide moiety” (Bioorg Med Chem, 2021):
Active and inactive are the calls of the source. The calls are words filed in the database; no cut-off is given here.

Assays:
[1] = target: T1, Hypoxia-inducible factor 1-alpha (Homo sapiens, UniProt Q16665); assay: Inhibition of hypoxia-induced HIF1 alpha transcriptional activity in human HeLa cells transfected with luciferase reporter containing of HRE assessed as reduction in luciferase activity incubated for 1 hrs under normoxic condition followed by incubation under hypoxic condition for 24 hrs by luciferase reporter gene assay; assay type: cell-based
[2] = target: T1, Hypoxia-inducible factor 1-alpha; assay: Inhibition of hypoxia-induced HIF1 alpha transcriptional activity in human HeLa cells assessed as reduction in CA9 mRNA level at 3 uM incubated for 1 hrs under normoxic condition followed by incubation under hypoxic condition for 24 hrs by quantitative RT-PCR analysis; assay type: cell-based; settings: time 25.0 hrs
HeLa [3] = assay: Inhibition of mitochondrial complex V in human HeLa cells assessed as reduction in oxygen consumption rate at 0.1 to 1 uM for 1.5 hrs cells pretreated with FCCP/antimycin A/rotenone by XF mito stress test assay; assay type: cell-based; settings: dose 0.1-1 µM
In short: (§1)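 HeLa cells at 80–90% confluency equilibrated 1.5 h at 37 °C without CO₂. OCR recorded at baseline and after sequential injections: compound (0.1, 1, 10 μM) or oligomycin 0.5 μM, then FCCP 0.5 μM, then rotenone/antimycin A (0.5 μM each). Seahorse XF analyzer; n = 6, mean ± SEM.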

[4] = target: T1, Hypoxia-inducible factor 1-alpha; assay: Inhibition of hypoxia-induced HIF1 alpha transcriptional activity in human HeLa cells assessed as HIF1alpha protein level incubated for 1 hrs under normoxic condition followed by incubation under hypoxic condition for 24 hrs by Western blotting analysis; assay type: cell-based; settings: time 25.0 hrs
[5] = target: T1, Hypoxia-inducible factor 1-alpha; assay: Inhibition of hypoxia-induced HIF1 alpha transcriptional activity in human HeLa cells assessed as reduction in VEGF mRNA level at 3 uM incubated for 1 hrs under normoxic condition followed by incubation under hypoxic condition for 24 hrs by quantitative RT-PCR analysis; assay type: cell-based; settings: time 25.0 hrs
HeLa [6] = assay: Inhibition of mitochondrial complex V in human HeLa cells assessed as reduction in oxygen consumption rate at 0.1 to 1 uM for 1.5 hrs by XF mito stress test assay; assay type: cell-based; settings: dose 0.1-1 µM; in short: as §1
[7] = target: ATP synthase F(1) complex subunit beta, mitochondrial (Homo sapiens) (UniProt P06576); assay: Competitive binding affinity to ATP5B in human HeLa cell mitochondrial fraction in presence of KUSC-5051 by LC-MS/MS analysis; settings: Mitochondria
In short: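 HeLa S3 lysate fractionated into debris (1 mg/mL), mitochondrial (0.8 mg/mL) and cytosol (0.6 mg/mL) fractions. Fractions incubated with DMSO or 300 μM competitor, with or without 30 μM photoaffinity probe, 1 h at 37 °C, then UV 365 nm for 30 min. Click labeling, NeutrAvidin enrichment, SDS-PAGE. The ~60 kDa band was trypsin-digested 12 h at 37 °C for LC-MS/MS, with confirmation by anti-ATP5B western blot.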

HeLa S3 = assay: Cytotoxicity against human HeLa S3 cells assessed as reduction in cell viability incubated for 72 hrs by cell proliferation assay; assay type: functional, cell-based; settings: HeLa S3, 72 h
In short: (§2)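 Cells seeded at 1.5 × 10³ per well and grown 24 h, then exposed to solvent or serial dilutions of test compound for 72 h. Viability read with Cell Counting Kit-8. Triplicate wells (n = 3); representative of two independent experiments.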

[8] = target: T1, Hypoxia-inducible factor 1-alpha; assay: Inhibition of hypoxia-induced HIF1 alpha transcriptional activity in human HeLa cells at 3 uM incubated for 1 hrs under normoxic condition followed by incubation under hypoxic condition for 24 hrs by quantitative RT-PCR analysis; assay type: cell-based; settings: time 25.0 hrs
HT-1080 = assay: Cytotoxicity against human HT-1080 cells assessed as reduction in cell viability incubated for 72 hrs by cell proliferation assay; assay type: functional, cell-based; settings: HT-1080, 72 h; in short: as §2
[9] = target: ATP synthase F(1) complex catalytic subunit beta, mitochondrial (Bos taurus) (UniProt P00829); assay: Inhibition of ATP5B in bovine heart mitochondrial solution assessed as complex V activity at 10 to 100 nM incubated for 2 hrs by spectrophotometry; settings: Mitochondria, dose 10-100 nM
In short: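 Complex V activity measured in bovine heart mitochondria solution with ATP synthase. Compound at 10 and 100 nM; DMSO 1.0% vehicle; oligomycin 12.6 μM as positive control. Incubated 2 h at 25 °C, monitoring absorbance at 340 nm for NADH consumption. n = 3; representative of three experiments; Student's t-test.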

[10] = Drug localization in mitochondria of human HeLa cells at 1 uM incubated for 3 hrs by MitoTracker Red CMXRos and Hoechst 33342 staining based assay; assay type: ADME
In short: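 HeLa cells exposed 3 h to 1 μM BODIPY-FL fluorescent probe. MitoTracker Red CMXRos (100 nM) and Hoechst 33342 (10 μM) added, then cells fixed and imaged by fluorescence microscopy.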

[11] = target: ATP synthase F(1) complex catalytic subunit beta, mitochondrial (Bos taurus) (UniProt P00829); assay: Inhibition of ATP5B in bovine heart mitochondrial solution assessed as complex V activity at 12.6 nM incubated for 2 hrs by spectrophotometry; settings: Mitochondria
In short: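 Bovine heart mitochondria solution used as the ATP synthase (complex V) source. Compound was incubated 2 h at 25 °C with DMSO at 1.0%. Activity followed as consumption of supplemented NADH by absorbance at 340 nm on a spectrophotometer. Oligomycin was the positive control. n = 3; representative of three independent experiments; Student's t-test.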

SMILES | IC50 [1] | other results
O=C(Nc1ccc(F)cc1F)c1ccn(Cn2cc([N+](=O)[O-])cn2)n1 | 81 µM | –
CCCC(=O)Nc1cnn(Cn2ccc(C(=O)Nc3ccc(C(F)(F)F)cc3)n2)c1 | 1.8 µM | –
O=C(Nc1ccc(Cl)c(Cl)c1)c1ccn(Cn2cc([N+](=O)[O-])cn2)n1 | 13 µM | –
O=C(Nc1cccc(C(F)(F)F)c1)c1ccn(Cn2cc([N+](=O)[O-])cn2)n1 | 33 µM | –
CCC(=O)Nc1cnn(Cn2ccc(C(=O)Nc3ccc(C(F)(F)F)cc3)n2)c1 | 1.2 µM | inhibition [2]: Active; inhibition (HeLa [3]): Active; inhibition [4]: Dose-Dependent Effect; inhibition [5]: Active; inhibition (HeLa [6]): Active; Activity [7]: Active; IC50 (HeLa S3): 34.5 µM; inhibition [8]: Active; IC50 (HT-1080): 0.6 µM; inhibition [9]: Active
CC(C)c1ccc(NC(=O)c2ccn(Cn3cc([N+](=O)[O-])cn3)n2)cc1 | 21 µM | –
O=C(Nc1ccc(C(F)(F)F)cc1)c1ccn(Cn2cc([N+](=O)[O-])cn2)n1 | 18 µM | –
O=C(Cc1ccccc1)Nc1cnn(Cn2ccc(C(=O)Nc3ccc(C(F)(F)F)cc3)n2)c1 | 1.4 µM | –
Nc1cnn(Cn2ccc(C(=O)Nc3ccc(Br)cc3)n2)c1 | 20 µM | –
O=C(Nc1ccc(Br)cc1)c1ccn(Cn2cnc([N+](=O)[O-])c2)n1 | 58 µM | –
O=C(Nc1ccc(Br)cc1)c1ccn(Cn2cc([N+](=O)[O-])cn2)n1 | 18 µM | –
O=C(Nc1ccccc1)c1ccn(Cn2cc([N+](=O)[O-])cn2)n1 | > 100 µM | –
O=C(Nc1ccc(Br)cc1)c1ccn(Cn2cccn2)n1 | 66 µM | –
CCCNc1cnn(Cn2ccc(C(=O)Nc3ccc(C(F)(F)F)cc3)n2)c1 | 1.2 µM | –
O=C(Nc1cccc(Br)c1)c1ccn(Cn2cc([N+](=O)[O-])cn2)n1 | 35 µM | –
Cc1cc(C)n2c1C=C1C=C(CCC(=O)Nc3cnn(Cn4ccc(C(=O)Nc5ccc(C(F)(F)F)cc5)n4)c3)C=[N+]1[B-]2(F)F | – | Drug uptake [10]: Active
O=C(Nc1ccc(Cl)cc1)c1ccn(Cn2cc([N+](=O)[O-])cn2)n1 | 20 µM | –
C#CCCCC1(CCC(=O)Nc2cnn(Cn3ccc(C(=O)Nc4ccc(C(F)(F)F)cc4)n3)c2)N=N1 | – | Activity [7]: Active
CC(=O)Nc1cnn(Cn2ccc(C(=O)Nc3ccc(C(F)(F)F)cc3)n2)c1 | 5.5 µM | –
O=C(Nc1ccc(Cl)cc1Cl)c1ccn(Cn2cc([N+](=O)[O-])cn2)n1 | 35 µM | –
O=C(Nc1ccccc1Br)c1ccn(Cn2cc([N+](=O)[O-])cn2)n1 | 45 µM | –
COc1ccc(NC(=O)c2ccn(Cn3cc([N+](=O)[O-])cn3)n2)cc1 | > 100 µM | –
O=C(Nc1ccc(Br)cc1)c1ccn(Cn2ccnc2)n1 | 34 µM | –
O=C(Nc1ccccc1O)c1ccn(Cn2cc([N+](=O)[O-])cn2)n1 | > 100 µM | –
O=C(Nc1ccc(Br)cc1)c1ccn(Cn2ccc([N+](=O)[O-])c2)n1 | 27 µM | –
O=C(Nc1ccc(F)cc1)c1ccn(Cn2cc([N+](=O)[O-])cn2)n1 | 28 µM | –
CC(=O)Nc1cnn(Cn2ccc(C(=O)Nc3ccc(Br)cc3)n2)c1 | 14 µM | –
CC[C@@H]1/C=C/C=C/C[C@H](C)[C@@H](O)[C@](C)(O)C(=O)[C@H](C)[C@@H](O)[C@H](C)C(=O)[C@H](C)[C@@H](O)[C@H](C)/C=C/C(=O)O[C@H]2[C@@H](C)[C@@H](CC1)O[C@@]1(CC[C@@H](C)[C@@H](C[C@@H](C)O)O1)[C@@H]2C | – | inhibition [11]: Active; IC50 (HeLa S3): 5.3 µM; IC50 (HT-1080): < 0.1 µM
CC(C)C(=O)Nc1cnn(Cn2ccc(C(=O)Nc3ccc(C(F)(F)F)cc3)n2)c1 | 6.9 µM | –
